The nature of series [1]: MRT in Wistar Hannover rat at 0.3 to 0.5 mg/kg, iv by LC-MS/MS analysis. In kind it is ADME, organism-based. Particulars: in vivo, dose 0.3-0.5 mg/kg, time <=24 hrs. The gist of the method:
(§1)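 Male Wistar Hannover rats, catheterized under isoflurane; one day later iv injection into lateral tail vein at 0.3 to 0.5 mg/kg in plasma containing 2% DMSO. Blood sampled via catheter from 0.033 to 24 h. Plasma precipitated with acetonitrile, analysed by LC-MS/MS (10 mM ammonium acetate pH 3.0/acetonitrile gradient). PK parameters calculated from plasma concentrations.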

Series [2] can be described thus: AUC/dose in Wistar Hannover rat at 0.3 to 0.5 mg/kg, iv by LC-MS/MS analysis. As to conditions: in vivo, dose 0.3-0.5 mg/kg, time <=24 hrs. It counts as ADME, organism-based. The gist of the method: as §1
The nature of series [3]: Blood clearance in Wistar Hannover rat at 0.3 to 0.5 mg/kg, iv by LC-MS/MS analysis. As to conditions: whole blood, dose 0.3-0.5 mg/kg, time <=24 hrs. In kind it is ADME, organism-based. The gist of the method: as §1
A short description of series [4]: Half life in Wistar Hannover rat at 0.3 to 0.5 mg/kg, iv by LC-MS/MS analysis. As to conditions: in vivo, dose 0.3-0.5 mg/kg, time <=24 hrs. It counts as ADME, organism-based. The gist of the method: as §1
Series [5] is described as follows: Oral bioavailability in Wistar Hannover rat at 1 mg/kg by LC-MS/MS analysis. In kind it is ADME, organism-based. As to conditions: in vivo, time <=24 hrs. The gist of the method:
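Catheterized male Wistar Hannover rats dosed by gavage at 1 mg/kg in 10% ethanol/40% PEG/50% water. Blood taken via catheter at 0.083 to 24 h. Plasma precipitated with acetonitrile and analysed by LC-MS/MS. Bioavailability derived against iv dosing at 0.3 to 0.5 mg/kg.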

Series [6] has as its target T1, Nuclear receptor subfamily 1 group I member 2 (Homo sapiens, UniProt O75469).
T1 sequence (O75469 whole entry): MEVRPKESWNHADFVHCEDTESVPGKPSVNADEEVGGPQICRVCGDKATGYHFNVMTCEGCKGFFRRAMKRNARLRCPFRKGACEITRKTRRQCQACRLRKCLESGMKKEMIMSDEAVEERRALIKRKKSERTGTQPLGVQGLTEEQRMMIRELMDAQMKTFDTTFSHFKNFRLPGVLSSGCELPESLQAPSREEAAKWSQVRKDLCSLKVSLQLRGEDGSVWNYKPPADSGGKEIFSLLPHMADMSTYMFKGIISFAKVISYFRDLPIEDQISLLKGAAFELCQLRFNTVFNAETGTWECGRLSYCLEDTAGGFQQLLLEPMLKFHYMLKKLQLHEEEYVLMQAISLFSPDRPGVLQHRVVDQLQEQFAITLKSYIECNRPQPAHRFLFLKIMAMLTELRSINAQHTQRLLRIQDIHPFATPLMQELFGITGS
The experiment in a line: Activation of human PXR human hepatocytes assessed as induction of CYP3A4 mRNA expression incubated for 48 hrs by qPCR analysis. It counts as ADME, tissue-based, Hepatocyte. The gist of the method: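 Human hepatocytes in collagen sandwich, cultured 1 d, then treated with eight 1:3 serial concentrations for 2 consecutive days with daily media change. mRNA isolated on magnetic beads, reverse transcribed, and quantified by TaqMan qRT-PCR against actin/tubulin. Fold induction over vehicle by ΔΔCt; NOEL reported.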
In general terms: Real-time PCR tracks product formation cycle by cycle.

Series [7] can be described thus: Protein binding in rat plasma. It counts as ADME, cell-free. As to conditions: read-out: PPB (converted).
Series [8] in a line: Protein binding in human plasma. In kind it is ADME, cell-free. As to conditions: read-out: PPB (converted).
Series [9] has as its target Plasminogen (Homo sapiens) (UniProt P00747). As to the kind of experiment: Inhibition of purified human plasma plasmin up to 20 uM using MeOSuc-Ala-Phe-Lys-AMC substrate incubated for 30 mins by fluorescence based assay. Particulars: dose microM <=20, time 30.0 min. In a few lines: (§2)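 Final levels: thrombin 0.02 nM; FXa 1.3 nM; FXIa 0.15 nM; plasmin 1.2 nM (substrate 50 μM); tPA 2 nM; kallikrein 0.2 nM; trypsin 0.1 nM; other AMC substrates 5 μM. FVIIa 0.5 pM coupled with tissue factor, factor X 12 nM, FXa substrate 50 μM.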

The target in series [10] is T2, Coagulation factor VII (Homo sapiens) (UniProt P08709).
T2 sequence (whole entry): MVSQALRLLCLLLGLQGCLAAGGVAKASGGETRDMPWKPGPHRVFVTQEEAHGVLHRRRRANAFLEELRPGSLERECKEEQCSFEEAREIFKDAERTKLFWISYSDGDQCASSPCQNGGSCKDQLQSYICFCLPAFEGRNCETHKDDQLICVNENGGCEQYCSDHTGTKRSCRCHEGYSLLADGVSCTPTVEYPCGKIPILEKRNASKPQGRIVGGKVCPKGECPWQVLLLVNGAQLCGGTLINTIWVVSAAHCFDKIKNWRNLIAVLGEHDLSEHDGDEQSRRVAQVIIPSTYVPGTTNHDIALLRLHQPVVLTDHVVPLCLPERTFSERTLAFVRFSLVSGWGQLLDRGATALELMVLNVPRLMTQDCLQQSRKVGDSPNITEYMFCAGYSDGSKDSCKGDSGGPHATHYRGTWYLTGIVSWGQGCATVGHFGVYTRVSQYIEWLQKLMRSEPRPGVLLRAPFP
The experiment in a line: Inhibition of purified human plasma factor-7a up to 20 uM incubated for 30 mins by fluorescence based based coupled protease reaction assay. Particulars: dose microM <=20, time 30.0 min. The gist of the method: as §2

Series [11] addresses Plasma kallikrein (Homo sapiens) (UniProt P03952). The experiment in a line: Inhibition of purified human plasma kallikrein up to 20 uM using H-Pro-Phe-Arg-AMC substrate incubated for 30 mins by fluorescence based assay. As to conditions: dose microM <=20, time 30.0 min. In a few lines:
as §2

Another series addresses Prothrombin (Rattus norvegicus, UniProt P18292). As to the kind of experiment: Inhibition of thrombin in rat plasma. In kind it is cell-free.
The nature of series [12]: Toxicity in HsdCpd:WU rat model of arteriovenous shunt model assessed as prolongation of bleeding time at 0.6 to 6 mg/kg/hr, iv. As to conditions: in vivo, dose 0.6-6 mg/kg/hr. It counts as organism-based.

One molecule from ChEMBL document CHEMBL4665889, “Design, Synthesis, and Pharmacological Characterization of a Neutral, Non-Prodrug Thrombin Inhibitor with Good Oral Pharmacokinetics” (J Med Chem, 2020) can be followed below.

Active and inactive are the calls of the source. The calls are words filed in the database; no cut-off is given here.

Plasminogen (Homo sapiens), sequence (P00747 97-580 limits assumed): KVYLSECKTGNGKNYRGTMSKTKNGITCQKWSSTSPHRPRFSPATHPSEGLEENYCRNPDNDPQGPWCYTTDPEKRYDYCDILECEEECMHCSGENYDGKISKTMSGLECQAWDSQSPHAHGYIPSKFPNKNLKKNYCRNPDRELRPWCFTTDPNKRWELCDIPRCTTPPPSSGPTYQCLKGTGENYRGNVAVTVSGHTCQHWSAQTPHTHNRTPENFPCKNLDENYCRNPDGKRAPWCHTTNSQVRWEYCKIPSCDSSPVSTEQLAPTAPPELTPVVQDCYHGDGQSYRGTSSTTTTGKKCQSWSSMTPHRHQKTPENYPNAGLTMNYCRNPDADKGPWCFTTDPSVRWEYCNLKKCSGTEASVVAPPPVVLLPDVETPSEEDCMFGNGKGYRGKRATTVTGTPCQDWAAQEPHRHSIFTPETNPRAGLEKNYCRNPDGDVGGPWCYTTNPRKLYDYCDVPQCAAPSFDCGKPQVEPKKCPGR
Plasminogen (Homo sapiens), sequence (P00747 581-810 limits assumed): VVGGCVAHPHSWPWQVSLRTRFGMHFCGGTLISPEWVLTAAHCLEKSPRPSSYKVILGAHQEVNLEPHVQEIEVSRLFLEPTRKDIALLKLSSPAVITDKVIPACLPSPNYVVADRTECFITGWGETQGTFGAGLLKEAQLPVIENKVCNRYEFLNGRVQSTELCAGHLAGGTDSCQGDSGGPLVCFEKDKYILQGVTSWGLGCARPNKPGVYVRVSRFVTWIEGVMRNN
Plasma kallikrein (Homo sapiens), sequence (P03952 20-390 limits assumed): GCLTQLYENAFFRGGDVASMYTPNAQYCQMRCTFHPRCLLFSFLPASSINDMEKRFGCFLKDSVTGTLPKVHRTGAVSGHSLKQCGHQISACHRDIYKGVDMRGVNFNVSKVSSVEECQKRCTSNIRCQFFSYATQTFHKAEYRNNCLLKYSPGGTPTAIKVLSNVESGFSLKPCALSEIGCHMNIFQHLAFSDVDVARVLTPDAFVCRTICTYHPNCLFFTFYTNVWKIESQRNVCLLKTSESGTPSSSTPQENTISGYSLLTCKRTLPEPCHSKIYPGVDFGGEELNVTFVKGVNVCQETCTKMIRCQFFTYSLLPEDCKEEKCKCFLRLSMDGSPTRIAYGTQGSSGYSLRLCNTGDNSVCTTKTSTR
Plasma kallikrein (Homo sapiens), sequence (P03952 391-638 limits assumed): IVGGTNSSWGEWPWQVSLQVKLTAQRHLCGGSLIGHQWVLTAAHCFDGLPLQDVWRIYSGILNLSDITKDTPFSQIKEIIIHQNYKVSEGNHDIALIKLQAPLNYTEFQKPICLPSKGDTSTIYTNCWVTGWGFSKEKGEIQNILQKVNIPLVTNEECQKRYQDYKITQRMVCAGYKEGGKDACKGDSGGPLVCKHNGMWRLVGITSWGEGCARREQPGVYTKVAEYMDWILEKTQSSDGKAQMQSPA

What is called MRT is a mean duration of stay, worked out from the concentration-time curve. By clearance is commonly meant the volume of plasma or blood freed of the substance per unit of time. Read a high clearance as a high capacity for elimination. The term half-life denotes the time in which the quantity being followed falls by half. A low value points to fast loss. One may read the bioavailability as the share of a dose that reaches the circulation, judged against a reference dose that is usually intravenous. Broadly, the NOAEL is the highest tested level that showed no adverse finding. For orientation: IC50 means the concentration that gives 50% inhibition. A high value points to weaker potency. For the molecule `COc1cc(C(=O)N2C[C@H](C)OC[C@@H]2CCO)cc2nc(N[C@H](CF)c3cccc(Cl)c3)oc12`, in series [1], the MRT was found to be 1.2 h. Also, the AUC/dose in series [2] was found to be 0.34 kg·h/L. Moreover, in [3], the clearance is 51.7 mL/min/kg. Besides, in [4], the half-life was 1.4 h. For the same molecule, the bioavailability in series [5] stood at 38%. In addition, in [6], the NOAEL is > 10000 ng/mL. The fraction unbound in series [7] and in series [8] was 0.22 each time. The inhibition entry in series [9], in series [10] and in series [11] was “inactive” throughout. In addition, the IC50 at Prothrombin worked out at 10 nM. Moreover, the “fold change (FC)” value in series [12] is reported as < 2.
